Test results published in ChEMBL document CHEMBL2163223, “Synthesis and evaluation of novel α-fluorinated (E)-3-((6-methylpyridin-2-yl)ethynyl)cyclohex-2-enone-O-methyl oxime (ABP688) derivatives as metabotropic glutamate receptor subtype 5 PET radiotracers” (J Med Chem, 2012).
The source made the active and inactive calls. The rule behind the calls is not given here.

How the values were obtained:
[1] = biological target: T1, Metabotropic glutamate receptor 5 (Rattus norvegicus, UniProt P31424); test: Displacement of [3H]-ABP688 from mGluR5 receptor in Sprague-Dawley rat brain after 45 mins by beta counting
T1 sequence (P31424 whole entry): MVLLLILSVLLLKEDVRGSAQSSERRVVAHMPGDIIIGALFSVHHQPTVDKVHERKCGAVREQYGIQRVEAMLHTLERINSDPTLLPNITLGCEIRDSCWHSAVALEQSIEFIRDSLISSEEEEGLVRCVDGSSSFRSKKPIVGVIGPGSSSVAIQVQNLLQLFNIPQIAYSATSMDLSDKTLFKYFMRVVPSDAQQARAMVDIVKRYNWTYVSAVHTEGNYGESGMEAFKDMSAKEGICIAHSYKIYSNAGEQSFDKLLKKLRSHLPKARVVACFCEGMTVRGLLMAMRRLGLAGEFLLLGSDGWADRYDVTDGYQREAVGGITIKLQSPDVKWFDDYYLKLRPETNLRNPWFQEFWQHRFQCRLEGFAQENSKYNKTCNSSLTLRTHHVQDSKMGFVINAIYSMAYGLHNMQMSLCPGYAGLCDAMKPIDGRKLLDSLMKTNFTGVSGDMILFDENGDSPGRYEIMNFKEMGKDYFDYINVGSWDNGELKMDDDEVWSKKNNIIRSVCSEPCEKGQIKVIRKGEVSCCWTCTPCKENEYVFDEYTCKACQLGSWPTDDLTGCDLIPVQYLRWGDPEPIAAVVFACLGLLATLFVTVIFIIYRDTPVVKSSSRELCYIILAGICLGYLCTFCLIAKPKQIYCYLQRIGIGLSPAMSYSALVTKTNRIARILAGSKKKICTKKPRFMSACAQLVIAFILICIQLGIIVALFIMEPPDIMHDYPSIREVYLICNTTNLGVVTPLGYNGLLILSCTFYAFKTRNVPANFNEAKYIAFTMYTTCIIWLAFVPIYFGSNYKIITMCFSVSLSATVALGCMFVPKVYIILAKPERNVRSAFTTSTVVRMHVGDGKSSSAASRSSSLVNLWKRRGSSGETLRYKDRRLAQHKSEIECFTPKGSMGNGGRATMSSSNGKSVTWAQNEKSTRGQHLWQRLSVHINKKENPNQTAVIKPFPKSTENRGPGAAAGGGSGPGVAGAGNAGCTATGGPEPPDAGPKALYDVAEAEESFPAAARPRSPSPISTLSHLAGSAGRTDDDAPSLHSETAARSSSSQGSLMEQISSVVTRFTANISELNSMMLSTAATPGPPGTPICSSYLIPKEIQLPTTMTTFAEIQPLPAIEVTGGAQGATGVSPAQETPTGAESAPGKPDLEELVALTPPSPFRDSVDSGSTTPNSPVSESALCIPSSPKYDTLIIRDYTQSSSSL
Summary of the method: (§1)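 0.1 mg protein incubated in triplicate at ambient temperature with 2 nM [3H]-ABP688 and competitor 10 pM–100 μM for 45 min. Nonspecific binding from 100 μM MMPEP. Filtered, β-counted.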

[2] = biological target: Metabotropic glutamate receptor 5 (Rattus norvegicus) (UniProt P31424); test: Binding affinity to mGluR5 receptor in Wistar rat brain at 1 to 10 nM after 45 mins by autoradiography in presence of ABP688; conditions: tested as the 18F-labelled form
Metabotropic glutamate receptor 5 (Rattus norvegicus), sequence (P31424 21-1203 limits assumed): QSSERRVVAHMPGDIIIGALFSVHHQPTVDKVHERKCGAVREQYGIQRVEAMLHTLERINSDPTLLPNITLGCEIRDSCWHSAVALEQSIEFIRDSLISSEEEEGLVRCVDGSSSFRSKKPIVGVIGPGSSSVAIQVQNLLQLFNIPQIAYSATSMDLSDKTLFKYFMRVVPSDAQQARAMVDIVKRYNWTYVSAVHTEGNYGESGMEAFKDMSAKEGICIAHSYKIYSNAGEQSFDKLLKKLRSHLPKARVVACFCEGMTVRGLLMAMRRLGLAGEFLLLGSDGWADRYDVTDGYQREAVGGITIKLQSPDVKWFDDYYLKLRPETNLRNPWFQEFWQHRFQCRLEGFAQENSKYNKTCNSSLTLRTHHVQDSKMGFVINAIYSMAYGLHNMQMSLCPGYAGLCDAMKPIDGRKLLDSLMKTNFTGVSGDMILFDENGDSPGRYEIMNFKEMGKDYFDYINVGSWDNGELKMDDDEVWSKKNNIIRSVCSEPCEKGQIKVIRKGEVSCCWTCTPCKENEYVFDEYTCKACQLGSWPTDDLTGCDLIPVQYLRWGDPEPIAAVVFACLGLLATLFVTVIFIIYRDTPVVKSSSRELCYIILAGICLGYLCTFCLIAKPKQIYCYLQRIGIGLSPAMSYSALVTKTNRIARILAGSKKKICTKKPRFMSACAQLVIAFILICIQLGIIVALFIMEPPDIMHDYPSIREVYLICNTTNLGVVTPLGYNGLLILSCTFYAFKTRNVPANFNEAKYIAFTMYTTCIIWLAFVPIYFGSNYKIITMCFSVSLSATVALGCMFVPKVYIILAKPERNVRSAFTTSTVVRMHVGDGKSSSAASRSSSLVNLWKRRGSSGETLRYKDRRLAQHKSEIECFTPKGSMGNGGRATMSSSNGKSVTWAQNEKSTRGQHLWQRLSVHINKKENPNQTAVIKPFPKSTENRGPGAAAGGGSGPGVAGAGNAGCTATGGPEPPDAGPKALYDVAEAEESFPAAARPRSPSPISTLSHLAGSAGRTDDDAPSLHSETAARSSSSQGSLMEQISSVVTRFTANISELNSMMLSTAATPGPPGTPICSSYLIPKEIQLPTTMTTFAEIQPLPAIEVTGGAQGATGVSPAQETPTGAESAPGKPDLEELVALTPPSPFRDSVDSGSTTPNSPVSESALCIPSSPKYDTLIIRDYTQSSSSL
Summary of the method: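 Horizontal brain slices (20 μm) from a male Wistar rat were thawed and preincubated on ice for 10 min in HEPES buffer with 0.1% BSA. They were then incubated with 1 or 10 nM radiotracer, alone or with 100 nM ABP688, in HEPES for 45 min at ambient temperature. Washed on ice in HEPES/0.1% BSA, then twice in HEPES (3 min each), and dipped in water.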

[3] = Lipophilicity, log D of the compound at pH 7.4 by HPLC analysis; assay type: physicochemical; conditions: buffer
[4] = Lipophilicity, log D of the compound at pH 7.4 using shake flask method; assay type: physicochemical; conditions: buffer
[5] = Chemical stability in phosphate buffer at 21 MBq at pH 7.4 after 2 hrs by HPLC analysis; conditions: pH 7.4, 2 h
[6] = biological target: T1, Metabotropic glutamate receptor 5; test: Binding affinity to mGluR5 receptor in Sprague-Dawley rat brain by beta counting; summary of the method: as §1
Plasma = test: Metabolic stability of the compound in rat plasma at 7 to 8 MBq after 2 hrs by HPLC analysis; assay type: ADME, cell-free; conditions: in the assay text read “21 MBq” for “7 to 8 MBq”
Summary of the method: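 Radiotracer (21 MBq) incubated at 37 °C for up to 2 h in phosphate buffer (4 mM KH2PO4/Na2HPO4, 155 mM NaCl, pH 7.4) or rat plasma. Samples taken at several time points, quenched with ice-cold MeCN. Plasma samples centrifuged at 12000g for 10 min. Samples filtered; supernatants analyzed by radio-HPLC on a reversed-phase C18 column with 70% aq MeCN.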

## CO/N=C1/C=C(C#Cc2ccccn2)CCC1F (stereo unspecified)
[1]
  Ki: 3.4 nM

## CCO/N=C1/C=C(C#Cc2ccccn2)CCC1F (stereo unspecified)
[1]
  Ki: 5.7 nM

## CCO/N=C1\C=C(C#Cc2ccccn2)CCC1F (stereo unspecified)
[2]
  Activity: Active
[3]
  logD: 2.1
[4]
  logD: 3.5
[1]
  Ki: 31.2 nM

## CO/N=C1/C=C(C#Cc2cccc(C)n2)CCC1F (stereo unspecified)
[1]
  Ki: 8.5 nM

## CCO/N=C1/C=C(C#Cc2cccc(C)n2)CCC1F (stereo unspecified)
[1]
  Ki: 13 nM

## CCO/N=C1\C=C(C#Cc2ccccn2)CCC1[18F] (stereo unspecified)
[5]
  Stability: Stable
[6]
  Kd: 70 nM
Plasma
  Stability: Stable
